Only some compounds are listed: those with a hit (about 4.5% of all), similar ones and a draw of the others.
NF-kB neuron act = raises NF-kB expression in human neuronal cells; fold change at 12.5 µM; NF-kB reporter expression; stronger effect = higher value; 190,000 tested, 1.6% active; AID 1239; in the data active means fold change above about 3.3
PERK inh = human PERK inhibition, primary cell-based screen | Q9NZJ5 | CHO PERK-DD fusion, SEAP luminescence translation reporter | inhibition, % at 5.6 µM | 220,000 tested, 0.17% active | AID 1416;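 active means inhibition above the mean inhibition of all tested compounds plus 3 SD, set separately per screening campaign, cut at about 2.9% in these data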;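 further: PERK kinase domain activated by AP20187 dimerizer at 100 nM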
STAT1 act = increases IFN-gamma driven STAT1 reporter signal. NIH 3T3 STAT1-luciferase reporter, luminescence; 100% = IFN-gamma alone, no compound. activation (% of control), % at 5.5 µM. 200,000 tested, 2.6% active;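 active means activation above the screen-wide mean activation plus 3 SD, cut at about 130% in these data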
APP 5'UTR act = APP 5'UTR luciferase reporter activation; SH-SY5Y APP 5'UTR luciferase reporter, luminescence; zero percent = DMSO vehicle wells; activation, % at 2 µM; 190,000 tested, 1% active;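 active means activation above a set limit, based on mean plus 3 SD of controls, cut at about 140% in these data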
Mdm2 ligase inh = blocks human Mdm2 ubiquitin ligase activity. Q00987. cell-based MDM2 ubiquitination luciferase reporter, 2 h; 0 = plate control, 100 = twice control, blank-subtracted. signal enhancement, % at 5 µM. 210,000 tested, 0.11% active;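 active means signal enhancement of 30% or more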;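 further: luminescence tracks abundance of the self-degrading MDM2-luciferase fusion protein; higher signal means inhibition of MDM2 E3 ligase activity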
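System: stable MDM2–luciferase fusion reporter cells / Input: 2000 cells seeded into each well / Schedule: 4 h settle plus 2 h compound, 37 °C / Compound: single-point 5 µM / Buffer or medium: cells held in DMEM / Benchmarks: control and blank well means / Evaluation: percent signal gain over controls, blank-subtracted / Measured by: luciferase luminescence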
AHR activator = activates the human aryl hydrocarbon receptor | P35869 | 320,000 tested, 2.5% active | AHR-responsive luciferase reporter cells, luminescence | AID 2796 | activation, % at 5 µM; in the data active means activation above about 47%
AHR act cf = confirmation of human aryl hydrocarbon receptor activators; shares compounds with AHR activator; human cells, AHR-responsive luciferase reporter, luminescence; activation, % at 9 µM; 2,300 tested, 87% active; in the data active means activation above about 49%;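 further: HepG2 hepatoma cells carrying a DRE-driven firefly luciferase reporter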
PXR counter = activates human PXR in AHR activator counter-screen. activation, % at 11.6 µM. 2,300 tested, 88% active. shares compounds with AHR activator. AID 434939. cell-based PXR reporter, luciferase luminescence; in the data active means activation above about 11%;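 further: human hepatoma DPX-2 cells expressing full-length human PXR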
Each line names hits and unclear results; the compound was inactive in the other large screens (follow-up assays come after a bar, where shown).

Cc1ccc(-c2[nH]c(-c3ccc(Cl)cc3)nc2SCC(=O)NCC2CCCO2)cc1 (stereo unspecified)	AHR activator 108 (no result: Mdm2 ligase inh) | AHR act cf 84 | PXR counter 86
Cn1c(=O)c([N+](=O)[O-])c(NCCCn2ccnc2)c2ccccc21	AHR activator 80 (no result: NF-kB neuron act, STAT1 act, APP 5'UTR act) | AHR act cf 110 | PXR counter 27
COc1ccc(Nc2nc3ccccc3n3nnnc23)cc1	AHR activator 99 (no result: Mdm2 ligase inh) | AHR act cf 103 | PXR counter 29
Fc1ccc(N2CCN(c3nc(-c4ccco4)cc(C(F)(F)F)n3)CC2)cc1	AHR activator 115 | AHR act cf 105 | PXR counter 14
CCC1(c2ccc(Cl)cc2)NC(=S)N(c2ccccc2)N1 (stereo unspecified)	AHR activator 80 | AHR act cf 82 | PXR counter 12
COc1ccc2c(c1OC)C(=O)N(c1ccc(C)cc1)C2	none (no result: NF-kB neuron act, STAT1 act, APP 5'UTR act)
Cc1nc(C)c(C(=O)OC(C)C(=O)Nc2ccc(F)cc2)s1 (stereo unspecified)	none (no result: NF-kB neuron act, PERK inh, STAT1 act, APP 5'UTR act, Mdm2 ligase inh)
Oc1oc(-c2ccccc2)nc1C=Nc1cccc2ccccc12	none
Cn1cc(/C=C(\NC(=O)c2ccccc2)C(=O)N2CCOCC2)c2ccccc21	AHR activator 85 (no result: NF-kB neuron act, PERK inh, STAT1 act, APP 5'UTR act, Mdm2 ligase inh) | AHR act cf inactive | PXR counter 87
COc1cc(Cl)c(C)cc1NC(=O)c1ccccc1NC(=O)CN1CCOCC1	AHR activator 101 (no result: NF-kB neuron act, PERK inh, STAT1 act, APP 5'UTR act, Mdm2 ligase inh) | AHR act cf 103 | PXR counter 92
O=S(=O)(c1ccc(N2CCN(CCO)CC2)nc1)N1CCOCC1	none (no result: NF-kB neuron act, PERK inh, STAT1 act, APP 5'UTR act, Mdm2 ligase inh)
CCCNC(=S)NNC(=O)c1cc(-c2cccnc2)nc2ccccc12	none (no result: NF-kB neuron act, PERK inh, STAT1 act, APP 5'UTR act, Mdm2 ligase inh)
S=C(c1ccccc1)N1CCSCC1	none (no result: NF-kB neuron act, PERK inh, STAT1 act, APP 5'UTR act, Mdm2 ligase inh)
Clc1ccc(Nc2nc3ccccc3n3nnnc23)cc1	AHR activator 81 | AHR act cf 104 | PXR counter 50
Cc1cc(C(=O)COC(=O)c2ccc(N)c([N+](=O)[O-])c2)c(C)n1Cc1ccc2c(c1)OCO2	none (no result: NF-kB neuron act, STAT1 act, APP 5'UTR act, Mdm2 ligase inh)
O=C(O)c1cc([N+](=O)[O-])ccc1NCc1cccnc1	none (no result: NF-kB neuron act, PERK inh, STAT1 act, APP 5'UTR act, Mdm2 ligase inh)
CN(C(=O)c1cccc(NC(=O)Cc2ccc([N+](=O)[O-])cc2)c1)C1CC1	none (no result: NF-kB neuron act, PERK inh, STAT1 act, APP 5'UTR act, Mdm2 ligase inh)
COc1ccccc1-c1nc(C#N)c(N2CCCCCC2)o1	AHR activator 83 | AHR act cf 79 | PXR counter 108
CC(C)CC(=O)NC(=S)N1CCN(c2ccc([N+](=O)[O-])cc2Cl)CC1	none
O=C1CS/C(=C\[N+](=O)[O-])N1c1ccccc1	none
CCN(CC(=O)Nc1ccc(NC(C)=O)cc1)C(=O)/C=C/c1ccc([N+](=O)[O-])cc1	none (no result: NF-kB neuron act, PERK inh, STAT1 act, APP 5'UTR act, Mdm2 ligase inh)
Cc1c(-c2ccc(Cl)cc2)oc(=O)c2c(N)n(-c3ccccc3)nc12	none
CN1C2C=C3C(C#N)=C(N)C(C#N)(C#N)C(c4ccc(Br)cc4)C3C1CC2 (stereo unspecified)	AHR activator 110 | AHR act cf 79 | PXR counter 107
CC(C)CN(C(=O)COC(=O)Cc1cccc2ccccc12)c1c(N)n(Cc2ccccc2)c(=O)[nH]c1=O	none (no result: NF-kB neuron act, PERK inh, STAT1 act, APP 5'UTR act, Mdm2 ligase inh)
Cc1nc(NC2=NCN(CCCN3CCOCC3)CN2)nc2c(C)cccc12	AHR activator 125 | AHR act cf 74
O=c1c2ccccc2nc2c3ccccc3c(NCc3ccccn3)nn12	AHR activator 119 | AHR act cf 113 | PXR counter 128
COc1ccccc1OCCNC(=O)C1CC(=O)N(c2cccc(SC)c2)C1 (stereo unspecified)	none (no result: NF-kB neuron act, PERK inh, STAT1 act, APP 5'UTR act, Mdm2 ligase inh)
Fc1cc(Br)ccc1Nc1nc2ccccc2n2nnnc12	AHR activator 131 | AHR act cf 125 | PXR counter 28
CC1CCCC/C1=N\NC(=S)Nc1cccnc1 (stereo unspecified)	NF-kB neuron act 4.9, AHR activator 113 | AHR act cf 73 | PXR counter 12
O=C1CCN(CCCc2ccccc2)CCN1[C@H](CO)Cc1ccccc1	none (no result: NF-kB neuron act, PERK inh, STAT1 act, APP 5'UTR act, Mdm2 ligase inh)
